Data published in ChEMBL document CHEMBL3351252, “Design, synthesis, and structure-activity relationship studies of a series of [4-(4-carboxamidobutyl)]-1-arylpiperazines: insights into structural features contributing to dopamine D3 versus D2 receptor subtype selectivity” (J Med Chem, 2014).
Calls of active or inactive are those of the source. No cut-off for these calls is given here.

How the values were obtained:
[1] = molecular target: T1, D(3) dopamine receptor (Homo sapiens, UniProt P35462); assay: Displacement of [125I]IABN from human D3R expressed in HEK293 cell membranes by gamma counting method
[2] = molecular target: T2, D(2) dopamine receptor (Homo sapiens, UniProt P14416); assay: Displacement of [125I]IABN from human D2LR expressed in HEK293 cell membranes by gamma counting method
[3] = species: Homo sapiens; assay: Selectivity index, ratio of Ki for human D2LR to Ki or human D3R
[4] = molecular target: T2, D(2) dopamine receptor; assay: Antagonist activity against human D2LR expressed in CHOK1 cells assessed as inhibition of pergolide-induced beta-arrestin translocation by beta-galactosidase based beta-arrestin recruitment assay; type: cell-based, CHO-K1
[5] = species: Homo sapiens; assay: Selectivity index, ratio of IC50 for human D2LR to IC50 for human D3R by beta-galactosidase based beta-arrestin recruitment assay
[6] = molecular target: T1, D(3) dopamine receptor; assay: Antagonist activity against D3R in human U2OS cells assessed as inhibition of (+)-PD128907-induced beta-arrestin translocation by beta-galactosidase based beta-arrestin recruitment assay; type: cell-based
[7] = molecular target: T1, D(3) dopamine receptor; assay: Inverse agonist activity at D3R in human U2OS cells assessed as inhibition of basal activity at 500 nM by beta-galactosidase based beta-arrestin recruitment assay; type: cell-based
[8] = molecular target: T2, D(2) dopamine receptor; assay: Agonist activity at human D2LR expressed in CHO-K1 cells assessed as stimulation of basal activity by beta-galactosidase based beta-arrestin recruitment assay; type: cell-based
Outline: (§1)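 CHO-K1 cells expressing human D2L receptor, β-arrestin/β-galactosidase fragment-complementation assay. Cells plated 2500/well and grown 48 h at 37 °C. Test compounds given at 11 half-log points from 5 μM, 120 min at 37 °C. Detection reagent added and chemiluminescence read. Results given as % stimulation or inhibition of basal luminescence. Compounds counterscreened for β-gal inhibition.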

[9] = molecular target: T2, D(2) dopamine receptor; assay: Inverse agonist activity at human D2LR expressed in CHO-K1 cells assessed as inhibition of basal activity by beta-galactosidase based beta-arrestin recruitment assay; type: cell-based; outline: as §1
[10] = molecular target: T2, D(2) dopamine receptor; assay: Agonist activity against human D2R expressed in HEK293 cells assessed as inhibition of forskolin-induced adenyl cyclase activity at 10 times Ki relative to quinpirole; type: functional, cell-based
Outline: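 Whole HEK 293 cells expressing human D2R, prelabelled with [2,8-3H]adenine for 75 min at 37 °C, then given 0.1 mM IBMX. […] Stopped with TCA. [3H]cAMP separated on Dowex/alumina. Inhibition normalized to 1 μM quinpirole. Mean ± SEM of ≥3 experiments.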

[11] = molecular target: T2, D(2) dopamine receptor; settings: CHO, 1 uM
[12] = molecular target: T1, D(3) dopamine receptor; settings: CHO, 1 uM
[13] = molecular target: T1, D(3) dopamine receptor; settings: CHO, 10 uM
[14] = molecular target: T2, D(2) dopamine receptor; assay: Agonist activity at human D2R expressed in CHO cells assessed as stimulation of mitogenesis at 10 uM after 24 hrs by [3H]thymidine uptake assay relative to quinpirole; type: cell-based
Outline: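 CHOp-D2 cells grown 48–72 h, then serum-starved 24 h. Exposed to 10 μM compound in serum-free α-MEM for 24 h at 37 °C. Pulsed 2 h with 0.25 μCi [3H]thymidine, trypsinized, filtered and counted. Stimulation expressed relative to maximal quinpirole. Two independent experiments.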

[15] = molecular target: D(3) dopamine receptor (Homo sapiens, UniProt P35462, E90A); assay: Displacement of [125I]IABN from human D3R E90A mutant expressed in HEK293 cell membranes by gamma counting method
Outline: (§2)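 Membranes from HEK 293 cells stably expressing receptor, prepared in 50 mM Tris-HCl pH 7.4/10 mM EDTA/150 mM NaCl and stored at −80 °C. […] Nonspecific binding defined with 2 μM (+)-butaclamol. Filtered, gamma counted. IC50 from single-site nonlinear regression, converted to Ki.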

[16] = molecular target: T2, D(2) dopamine receptor; assay: Displacement of [125I]IABN from chimeric human D2 receptor possessing extracellular loop II of D3 receptor expressed in HEK293 cell membranes by gamma counting method
[17] = molecular target: T1, D(3) dopamine receptor; assay: Displacement of [125I]IABN from wild type human D3R expressed in HEK293 cell membranes by gamma counting method; outline: as §2
[18] = molecular target: D(3) dopamine receptor (Homo sapiens, UniProt P35462, S182I); assay: Displacement of [125I]IABN from human D3R S182I mutant expressed in HEK293 cell membranes by gamma counting method; outline: as §2
[19] = molecular target: T1, D(3) dopamine receptor; assay: Displacement of [125I]IABN from chimeric human D3 receptor possessing extracellular loop II of D2 receptor expressed in HEK293 cell membranes by gamma counting method; outline: as §2
[20] = molecular target: T2, D(2) dopamine receptor; assay: Displacement of [125I]IABN from wild type human D2R expressed in HEK293 cell membranes by gamma counting method
[21] = molecular target: D(3) dopamine receptor (Homo sapiens, UniProt P35462, E90Q); assay: Displacement of [125I]IABN from human D3R E90Q mutant expressed in HEK293 cell membranes by gamma counting method; outline: as §2
[22] = molecular target: T2, D(2) dopamine receptor; settings: CHO-K1, 500 nM
[23] = molecular target: T2, D(2) dopamine receptor; assay: Antagonist activity against human D2R expressed in CHO cells assessed as inhibition of quinpirole-induced mitogenesis after 24 hrs by [3H]thymidine uptake assay; type: cell-based
Outline: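 Serum-starved CHOp-D2 or CHOp-D3 cells given serial dilutions of test compound plus quinpirole (30 nM final). Incubated at 37 °C for 24 h (D2) or 16 h (D3). Then 2 h [3H]thymidine pulse, filtration and counting.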

D(3) dopamine receptor (Homo sapiens, UniProt P35462, E90Q), sequence (P35462 as listed by the source E90Q): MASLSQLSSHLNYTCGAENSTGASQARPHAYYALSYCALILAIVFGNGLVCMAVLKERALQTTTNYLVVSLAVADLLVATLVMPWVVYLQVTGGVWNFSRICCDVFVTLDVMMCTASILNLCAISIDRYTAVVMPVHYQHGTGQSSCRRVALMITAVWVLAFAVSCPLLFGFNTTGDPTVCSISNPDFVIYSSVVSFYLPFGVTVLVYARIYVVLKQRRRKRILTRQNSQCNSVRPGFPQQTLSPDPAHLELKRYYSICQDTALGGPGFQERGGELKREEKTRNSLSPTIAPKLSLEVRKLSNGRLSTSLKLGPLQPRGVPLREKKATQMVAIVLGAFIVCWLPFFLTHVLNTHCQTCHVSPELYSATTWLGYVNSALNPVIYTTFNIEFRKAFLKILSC
D(3) dopamine receptor (Homo sapiens, UniProt P35462, S182I), sequence (P35462 as listed by the source S182I): as the sequence (P35462 as listed by the source E90Q) above, with Q90E, S182I counted along it
T1 sequence (P35462 whole entry): as the sequence (P35462 as listed by the source E90Q) above, with S9G, Q90E counted along it
T2 sequence (P14416 whole entry): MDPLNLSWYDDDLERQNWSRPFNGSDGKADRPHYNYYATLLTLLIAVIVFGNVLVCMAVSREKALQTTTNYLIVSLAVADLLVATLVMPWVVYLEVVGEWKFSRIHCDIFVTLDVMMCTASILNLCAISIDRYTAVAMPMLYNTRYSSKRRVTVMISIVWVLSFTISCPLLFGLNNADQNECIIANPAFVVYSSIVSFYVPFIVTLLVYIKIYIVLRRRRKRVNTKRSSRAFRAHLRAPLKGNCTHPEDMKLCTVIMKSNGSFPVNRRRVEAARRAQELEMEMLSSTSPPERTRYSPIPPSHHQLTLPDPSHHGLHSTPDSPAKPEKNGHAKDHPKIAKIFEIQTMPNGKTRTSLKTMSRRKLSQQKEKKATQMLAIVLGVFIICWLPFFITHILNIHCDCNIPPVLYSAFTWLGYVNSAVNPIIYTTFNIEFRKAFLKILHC
D(3) dopamine receptor (Homo sapiens, UniProt P35462, E90A), sequence (P35462 as listed by the source E90A): as the sequence (P35462 as listed by the source E90Q) above, with Q90A counted along it

| SMILES | Ki [1] [nM] | Ki [2] [nM] | Ratio Ki [3] | IC50 [4] [nM] | Ratio IC50 [5] | IC50 [6] [nM] | Activity [8] | inhibition [9] | inhibition [10] [%] | further results |
| --- | --- | --- | --- | --- | --- | --- | --- | --- | --- | --- |
| CC(C)(C)c1nc(N2CCN(CCCCNC(=O)c3cc4cccnc4s3)CC2)cc(C(F)(F)F)n1 | 32 | 683 | 21 | – | – | – | – | – | – | – |
| CN(C)Cc1c(C(=O)NCCCCN2CCN(c3cc(C(F)(F)F)nc(C(C)(C)C)n3)CC2)[nH]c2ccccc12 | 25 | 527 | 21 | 311 | 22 | 14 | – | – | – | inhibition [7]: < 21% |
| CC(C)(C)c1nc(N2CCN(CCCCNC(=O)c3cc4ccccc4[nH]3)CC2)cc(C(F)(F)F)n1 | 11 | 913 | 83 | 418 | 75 | 5.6 | inactive | inactive | – | – |
| CC(C)(C)c1nc(N2CCN(CCCCNC(=O)[C@H]3CC[C@H](c4ccccc4)CC3)CC2)cc(C(F)(F)F)n1 | – | – | – | – | – | – | inactive | inactive | – | inhibition [11]: < 30%; inhibition [12]: < 30%; inhibition [13]: 40% |
| CC(C)(C)c1nc(N2CCN(CCCCNC(=O)c3cn4nc(Cl)ccc4n3)CC2)cc(C(F)(F)F)n1 | – | – | – | 22 | – | – | inactive | inactive | – | Activity [14]: < 1% |
| CC(C)(C)c1nc(N2CCN(CCCCNC(=O)c3sc4ncccc4c3N)CC2)cc(C(F)(F)F)n1 | 35 | 481 | 14 | – | – | – | – | – | – | – |
| CN(C)Cc1c(C(=O)NCCCCN2CCN(c3cc(C(F)(F)F)nc(C(C)(C)C)n3)CC2)nc2ccccn12 | – | – | 10 | – | 30 | – | inactive | inactive | 8.9 | Ki [15]: 16 nM; Ki [16]: 72 nM; Ki [17]: 9.1 nM; Ki [18]: 16 nM; Ki [19]: 27 nM; Ki [20]: 191 nM; Ki [21]: 19 nM; inhibition [22]: < 30% |
| CC(C)(C)c1nc(N2CCN(CCCCNC(=O)c3cn4ccncc4n3)CC2)cc(C(F)(F)F)n1 | – | – | 56 | 49 | 163 | 0.3 | inactive | inactive | – | inhibition [11]: < 30%; Activity [14]: < 20%; inhibition [12]: < 30%; inhibition [13]: 40% |
| CC(C)(C)c1cc(N2CCN(CCCCNC(=O)c3cn4ccccc4n3)CC2)nc(C(C)(C)C)n1 | – | – | 19 | – | – | – | – | – | – | – |
| CN(C)Cc1cccc2nc(C(=O)NCCCCN3CCN(c4cc(C(F)(F)F)nc(C(C)(C)C)n4)CC3)cn12 | – | – | 11 | – | 9.7 | – | inactive | inactive | – | Ki [15]: 12 nM; Ki [16]: 176 nM; Ki [17]: 16 nM; Ki [18]: 24 nM; Ki [19]: 44 nM; Ki [20]: 245 nM; Ki [21]: 12 nM |
| CC(C)(C)c1nc(N2CCN(CCCCNC(=O)c3cn4cccnc4n3)CC2)cc(C(F)(F)F)n1 | – | – | 36 | 37 | 93 | 0.4 | inactive | inactive | 9.2 | Activity [14]: < 1% |
| CC(C)(C)c1nc(N2CCN(CCCCNC(=O)c3nc4ccccc4[nH]3)CC2)cc(C(F)(F)F)n1 | 4.3 | 336 | 78 | 301 | 35 | 8.5 | inactive | inactive | 5.6 | Activity [14]: < 20%; IC50 [23]: 490 nM |
| CC(C)(C)c1nc(N2CCN(CCCCNC(=O)c3cn4ccccc4n3)CC2)cc(C(F)(F)F)n1 | – | – | – | – | 435 | 0.6 | inactive | inactive | -1.9 | Ki [15]: 13 nM; Ki [16]: 148 nM; inhibition [11]: < 30%; Activity [14]: 0%; Ki [17]: 8.4 nM; inhibition [12]: < 30%; Ki [18]: 12 nM; Ki [19]: 40 nM; inhibition [13]: 40%; Ki [20]: 702 nM; Ki [21]: 20 nM |

Continued, in another order:

| Ki [1] [nM] | Ki [2] [nM] | Ratio Ki [3] | IC50 [4] [nM] | Ratio IC50 [5] | IC50 [6] [nM] | Activity [8] | inhibition [9] | inhibition [10] [%] | SMILES | further results |
| --- | --- | --- | --- | --- | --- | --- | --- | --- | --- | --- |
| 124 | 1300 | 11 | – | – | – | – | – | – | CC(C)(C)c1cc(N2CCN(CCCCNC(=O)c3cn4ccccc4n3)CC2)cc(C(C)(C)C)c1 | – |
| – | – | 4.5 | 248 | 0.6 | 409 | inactive | inactive | 19 | O=C(NCCCCN1CCN(c2ncnc3ccccc23)CC1)c1cn2ccccc2n1 | – |
| 20 | – | 29 | 161 | 3.1 | 52 | inactive | inactive | 1.4 | O=C(NCCCCN1CCN(c2ccnc3ccccc23)CC1)c1cn2ccccc2n1 | – |
| 2010 | 24900 | 12 | – | – | – | – | – | – | Cc1nc(N2CCN(CCCCNC(=O)c3cn4ccccc4n3)CC2)cc(C(F)(F)F)n1 | – |
| 3.5 | 19 | 5.4 | 6.6 | 9.4 | 0.7 | inactive | inactive | 25 | COc1ccccc1N1CCN(CCCCNC(=O)c2cn3ccccc3n2)CC1 | Activity [14]: < 20%; IC50 [23]: 26 nM |
| 0.3 | 12 | 40 | 91 | 455 | 0.2 | inactive | inactive | 45 | O=C(NCCCCN1CCN(c2cccc(Cl)c2Cl)CC1)c1cn2ccccc2n1 | inhibition [11]: < 30%; Activity [14]: < 20%; inhibition [12]: < 30%; IC50 [23]: 55 nM |
| 148 | 3650 | 25 | – | – | – | – | – | – | Cc1cc(N2CCN(CCCCNC(=O)c3cn4ccccc4n3)CC2)nc(C(F)(F)F)n1 | – |
| 10 | 178 | 18 | – | – | – | – | – | – | O=C(NCCCCN1CCN(c2ccccc2)CC1)c1cn2ccccc2n1 | – |
| 77 | 1560 | 20 | – | – | – | – | – | – | O=C(NCCCCN1CCN(c2ccc3ccccc3n2)CC1)c1cn2ccccc2n1 | – |
| 6.4 | 191 | 30 | – | – | – | – | – | – | N#Cc1cc(N2CCN(CCCCNC(=O)c3cn4ccccc4n3)CC2)cc(C(F)(F)F)c1 | – |
| 2.9 | 162 | 56 | 60 | 33 | 1.8 | inactive | inactive | 32 | O=C(NCCCCN1CCN(c2cccc(C(F)(F)F)c2)CC1)c1cn2ccccc2n1 | – |
